Assay results published in ChEMBL document CHEMBL2150922, “A sulfoximine-based inhibitor of human asparagine synthetase kills L-asparaginase-resistant leukemia cells” (Bioorg Med Chem, 2012).
Active and inactive are the calls of the source. No cut-off for these calls is given here.

How the values were obtained:
MOLT-4 [1] = test: Cytotoxicity against human ASNase-resistant MOLT4 cells assessed as cell viability at 0.06 mM after 48 hrs by MTS assay in presence of ASNase; type: functional, cell-based
In short: (§1)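 MOLT-4R cells grown in RPMI 1640 with 10% heat-inactivated FBS and penicillin-streptomycin at 37°C under 5% CO2. Cells were exposed to 10-1000 µM inhibitor, with or without 1 U/mL ASNase, for 48 h. Read-out was MTS at 490 nm, as titer relative to untreated cells at t=0; mean ± SD of triplicates.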

[2] = target: T1, Asparagine synthetase [glutamine-hydrolyzing] (Homo sapiens, UniProt P08243); test: Inhibition of human recombinant ASNS expressed in Sf9 cells assessed as assessed as overall inhibition constant for ammonia dependent production of inorganic pyrophosphate by spectrophotometry analysis
T1 sequence (P08243 whole entry): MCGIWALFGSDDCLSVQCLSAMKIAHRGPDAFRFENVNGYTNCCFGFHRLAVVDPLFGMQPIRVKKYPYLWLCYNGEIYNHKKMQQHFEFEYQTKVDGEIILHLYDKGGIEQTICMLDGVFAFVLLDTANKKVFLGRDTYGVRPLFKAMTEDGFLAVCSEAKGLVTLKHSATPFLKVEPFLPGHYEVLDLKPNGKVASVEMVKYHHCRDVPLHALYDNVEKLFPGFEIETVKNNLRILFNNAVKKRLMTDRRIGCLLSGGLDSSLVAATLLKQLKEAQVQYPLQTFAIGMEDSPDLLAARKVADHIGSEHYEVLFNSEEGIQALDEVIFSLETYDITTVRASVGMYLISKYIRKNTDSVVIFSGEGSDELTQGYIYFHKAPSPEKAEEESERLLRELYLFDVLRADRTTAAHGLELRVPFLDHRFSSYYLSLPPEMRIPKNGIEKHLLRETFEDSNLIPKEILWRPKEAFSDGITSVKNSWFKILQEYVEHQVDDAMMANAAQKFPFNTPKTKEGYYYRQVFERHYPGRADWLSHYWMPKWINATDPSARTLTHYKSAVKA
In short: (§2)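 PPi formation was coupled to NADH loss at 340 nm over 20 min. Progress curves at fixed inhibitor levels were fitted, and Ki was taken from k versus [I] with Ka 0.1 mM. Duplicates.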

MOLT-4 [3] = test: Cytotoxicity against human ASNase-resistant MOLT4 cells assessed as cell viability at 0.13 mM after 48 hrs by MTS assay in absence of ASNase; type: functional, cell-based; in short: as §1
MOLT-4 [4] = test: Cytotoxicity against human ASNase-resistant MOLT4 cells assessed as cell viability at 250 uM after 48 hrs by MTS assay in presence of ASNase; type: functional, cell-based; in short: as §1
MOLT-4 [5] = test: Cytotoxicity against human ASNase-resistant MOLT4 cells assessed as cell viability after 48 hrs by MTS assay in absence of ASNase; type: functional, cell-based; in short: as §1
MOLT-4 [6] = test: Cytotoxicity against human ASNase-sensitive MOLT4 cells assessed as cell viability at 130 uM after 48 hrs by MTS assay; type: functional, cell-based
In short: (§3)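 The ASNase-sensitive MOLT-4S line was kept in RPMI 1640 with 10% heat-inactivated FBS and penicillin-streptomycin at 37°C, 5% CO2. They were incubated 48 h with 10-1000 µM compound and no ASNase. Viability was measured by MTS (OD 490) relative to t=0 cell number; mean ± SD of triplicates.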

MOLT-4 [7] = test: Cytotoxicity against human ASNase-resistant MOLT4 cells assessed as cell viability at 0.06 mM after 48 hrs by MTS assay in absence of ASNase; type: functional, cell-based; in short: as §1
[8] = target: T1, Asparagine synthetase [glutamine-hydrolyzing]; test: Inhibition of human recombinant ASNS expressed in Sf9 cells assessed as assessed as initial inhibition constant for ammonia dependent production of inorganic pyrophosphate by spectrophotometry analysis; in short: as §2
[9] = target: T1, Asparagine synthetase [glutamine-hydrolyzing]; test: Inhibition of human recombinant ASNS expressed in Sf9 cells assessed as overall inhibition constant for glutamine dependent production of inorganic pyrophosphate by spectrophotometry analysis
MOLT-4 [10] = test: Cytotoxicity against human ASNase-resistant MOLT4 cells assessed as cell viability at 130 uM after 48 hrs by MTS assay in presence of ASNase; type: functional, cell-based; in short: as §1
MOLT-4 [11] = test: Cytotoxicity against human ASNase-resistant MOLT4 cells assessed as cell viability after 48 hrs by MTS assay in absence of ASNase relative to sulfoximine 1
MOLT-4 [12] = test: Cytotoxicity against human ASNase-resistant MOLT4 cells assessed as cell viability at >500 uM after 48 hrs by MTS assay in absence of ASNase
[13] = target: T1, Asparagine synthetase [glutamine-hydrolyzing]; test: Inhibition of human recombinant ASNS expressed in Sf9 cells assessed as initial inhibition constant for glutamine dependent production of inorganic pyrophosphate by spectrophotometry analysis
MOLT-4 [14] = test: Cytotoxicity against human ASNase-sensitive MOLT4 cells assessed as cell viability at 250 to 500 uM after 48 hrs by MTS assay; type: functional, cell-based; in short: as §3

C[S+]([O-])(CCN)=NP(=O)(O)OC[C@H]1O[C@@H](n2cnc3c(N)ncnc32)[C@H](O)[C@@H]1O (mixture of isomers)
Activity (MOLT-4 [1]): inactive
Ki [2]: 33 nM
Activity (MOLT-4 [3]): Active
Activity (MOLT-4 [4]): Active
Activity (MOLT-4 [5]): Dose-dependent effect
Activity (MOLT-4 [6]): Active
Activity (MOLT-4 [7]): inactive
Ki [8]: 450 nM
Ki [9]: 8 nM
Activity (MOLT-4 [10]): Active
fold change (FC) (MOLT-4 [11]): 7
Activity (MOLT-4 [12]): Active
Ki [13]: 490 nM
Activity (MOLT-4 [14]): Active

C[S+]([O-])(C[C@H](N)C(=O)O)=NP(=O)(O)OC[C@H]1O[C@@H](n2cnc3c(N)ncnc32)[C@H](O)[C@@H]1O (mixture of isomers)
Ki [2]: 2.5 nM
Ki [8]: 280 nM
Ki [9]: 24 nM
Ki [13]: 1000 nM

C[S+]([O-])(CCC(=O)O)=NP(=O)(O)OC[C@H]1O[C@@H](n2cnc3c(N)ncnc32)[C@H](O)[C@@H]1O (mixture of isomers)
Ki [2]: 310 nM
Ki [8]: 3040 nM
Ki [9]: 840 nM
Ki [13]: 4500 nM
